Results on 16 molecules are retold here after PubChem BioAssay.

Structures are written as SMILES. Active and inactive are the calls of the source.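 The calls were made as follows, unless noted: active = viability at or below 10% of carrier control in both of two separate runs; inconclusive = viability at or below 10% in only one of the two runs; inactive = the rest.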

Test [1] is described as follows: Her2 expression decrease, cell viability multiplex – SKBR3 breast tumor cells, AlphaScreen, ATP viability, primary screen (AID 461;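 active = Her2 level under about 52% in both replicate screens, with viability over 70% of control, limit read from the data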;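 as to Her2 level: lower value means less Her2 protein in the cells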;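 as to viability: percent of carrier control wells set as 100% viability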). The note with it: SKBR3 Her2 protein level, 18-24 h, measured here: SKBR3 viability, ATP luminescence, at 10 µM. On the technique in general: Alpha assays give light when donor and acceptor beads are brought close together.
Test [2] addresses Receptor tyrosine-protein kinase erbB-2 (Homo sapiens) (UniProt P04626). The description is as above. The note with it: 18-24 h, at 10 µM, stronger effect = lower value.
The nature of test [3]: reduced viability of SK-BR-3 breast cancer cells – cell-based, 24 h, human, pilot screen (AID 572).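 Also: compound exposure lasted between 18 and 24 h rather than exactly 24 h; 100% = carrier-treated control wells.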 The settings on record: SK-BR-3 viability, CellTiter-Glo luminescence, at 10 µM, stronger effect = lower value. (In general: ATP-based viability assays read luminescence as a measure of living cells.)
The nature of test [4]: HUVEC growth inhibition – cell-based, human, primary screen (AID 575;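 active = viability at or below 30% in both replicate assays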;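 also: 100% = median of untreated cell wells with 0.1% DMSO on each plate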). The settings on record: HUVEC proliferation, CellTiter-Glo luminescence, 72 h; at 10 µM; stronger effect = lower value. The gist of the method:
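Assay system: Primary human umbilical vein endothelial cells | Quantity: 1250 cells per well | Medium: Supplemented EBM, 2% fetal bovine serum | Detection: CellTiter-Glo luminescence measuring cellular ATP | Read-out: % viability vs DMSO wells | Plate: Collagen-coated 384-well format | Times: 72 h exposure, 37 °C, 5% CO2, 30 min RT equilibration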

Test [5] in a line: H69AR cell proliferation blockers – human, duplicate replicates, primary screen (AID 580;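 active = viability at or under a set limit in both replicates, limit being median viability minus 3 SD, cut at about 48% in these data, passing the limit was not always enough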;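 also: 100% = mean luminescence of untreated wells and 0% = no signal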). The note with it: H69AR lung tumor cells viability, ATP luminescence, 72 h; at 10 µM; stronger effect = lower value.
Test [6] is described as follows: MRP1 drug-resistance reversers in H69AR cells – cell-based, doxorubicin co-treatment, pilot screen (AID 601;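 active = viability loss from added drug above about 55%, and viability with drug at most 40%, in both replicates, limit read from the data, passing the limit was not always enough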). The settings on record: CellTiter-Glo, 72 h, at 10 µM; for differential viability (reversal): stronger effect = higher value.
Test [7] is described as follows: yeast transport mutant growth inhibition pilot in 384-well plates, post-Golgi transport modulator project (AID 636; in the data active = inhibition above about 31%). The note with it: absorbance 615 nm, about 18 h, stronger effect = higher value.
Test [8] in a line: growth suppression of yeast trafficking mutant, preliminary HTS, modulators of trafficking downstream of Golgi apparatus project, 1536-format plate, OD 615 nm (AID 637; in the data active = inhibition above about 30%). The note with it: yeast transport mutant growth, absorbance 615 nm, 18 h; stronger effect = higher value.
The mark [9] stands for this setting: H69AR cells + 2 uM doxorubicin, measured here: viability with 2 uM doxorubicin, stronger effect = lower value.
[10] abbreviates: H69AR cells, compound alone cytotoxicity.

Sequence of Receptor tyrosine-protein kinase erbB-2 (Homo sapiens) (P04626 whole entry, looked up): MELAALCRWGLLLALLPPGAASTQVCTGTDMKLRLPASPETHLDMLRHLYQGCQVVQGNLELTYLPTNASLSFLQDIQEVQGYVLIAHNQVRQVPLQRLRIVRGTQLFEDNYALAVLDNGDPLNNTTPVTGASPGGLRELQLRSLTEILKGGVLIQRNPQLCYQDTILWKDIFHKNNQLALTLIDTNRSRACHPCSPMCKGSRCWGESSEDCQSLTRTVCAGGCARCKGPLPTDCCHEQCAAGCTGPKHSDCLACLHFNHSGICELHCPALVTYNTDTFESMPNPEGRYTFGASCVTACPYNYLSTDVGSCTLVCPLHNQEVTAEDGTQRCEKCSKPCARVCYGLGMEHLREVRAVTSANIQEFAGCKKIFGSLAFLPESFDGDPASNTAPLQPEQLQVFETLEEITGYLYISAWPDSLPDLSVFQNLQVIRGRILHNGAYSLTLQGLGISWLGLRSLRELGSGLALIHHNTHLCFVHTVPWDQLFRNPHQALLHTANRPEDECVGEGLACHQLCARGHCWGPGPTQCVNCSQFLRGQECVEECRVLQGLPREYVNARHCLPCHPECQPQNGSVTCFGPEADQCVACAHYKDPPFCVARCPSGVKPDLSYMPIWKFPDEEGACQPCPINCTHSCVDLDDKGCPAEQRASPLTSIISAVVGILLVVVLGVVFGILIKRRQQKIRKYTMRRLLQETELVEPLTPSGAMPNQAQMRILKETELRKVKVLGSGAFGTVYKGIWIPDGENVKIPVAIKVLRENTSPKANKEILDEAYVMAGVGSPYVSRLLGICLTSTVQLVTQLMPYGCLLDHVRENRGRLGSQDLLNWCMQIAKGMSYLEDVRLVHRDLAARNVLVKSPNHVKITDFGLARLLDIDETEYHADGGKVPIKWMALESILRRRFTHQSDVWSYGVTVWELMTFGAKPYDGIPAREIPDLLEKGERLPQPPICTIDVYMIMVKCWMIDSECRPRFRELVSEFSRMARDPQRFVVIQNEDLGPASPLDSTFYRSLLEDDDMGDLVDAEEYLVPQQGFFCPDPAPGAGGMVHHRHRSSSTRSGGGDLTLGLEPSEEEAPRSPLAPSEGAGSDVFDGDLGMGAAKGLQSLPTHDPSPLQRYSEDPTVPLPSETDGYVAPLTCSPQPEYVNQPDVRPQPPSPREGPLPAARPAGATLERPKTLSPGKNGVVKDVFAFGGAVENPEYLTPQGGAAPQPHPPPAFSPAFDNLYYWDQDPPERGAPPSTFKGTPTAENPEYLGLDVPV

Broadly, the viability is a read-out of living cells in per cent, often relative to untreated cells. A word on the inhibition: it is the relative decrease from the control value, in per cent. With `CCC(C(=O)NC1CCCC1)N(Cc1ccco1)C(=O)Cn1nnc(-c2ccc(C)cc2)n1` (stereo not given), the viability in test [1] was 97.5%; in test [3], 97.5% (inactive); in test [4] it was 106% (inactive); in test [5] it was 92.3% (inactive); in test [6] (setting [9]), 94.2%; in test [6] (setting [10]), 92.3%. Also, the Her2 level in test [2] is 97% (inactive). Also, in test [6] (H69AR cells + 2 uM doxorubicin), the differential viability (reversal) is -1.87% (inactive). Further, the inhibition is -3.33% (inactive) in test [7] and -3.44% (inactive) in test [8].
For the molecule `CCOC(=O)c1cccc(NC(=O)CSc2nnc(C3CCCCC3)n2C)c1`, the viability is 91% in test [1]; 91% (inactive) in test [3]; 92.3% (inactive) in test [4]; 91.3% (inactive) in test [5]; 84.7% in test [6] (setting [9]); 91.3% in test [6] (setting [10]). Further, the Her2 level in test [2] is 89% (inactive). Also, in test [6] (H69AR cells + 2 uM doxorubicin), the differential viability (reversal) is 6.58% (inactive). In addition, the figures for the inhibition in test [7] and in test [8] were -6.22% (inactive) and -0.95% (inactive), respectively.
In the case of `Cc1ccc(NC2=NC3(CCCCC3)N=C(N)N2)c(C)c1`, the viability was 114% in test [1]; 114% (inactive) in test [3]; 87.9% (inactive) in test [4]; 102% (inactive) in test [5]; 83.9% in test [6] (setting [9]); 102% in test [6] (setting [10]). Moreover, in test [2], the Her2 level was 96% (inactive). Moreover, in test [6] (H69AR cells + 2 uM doxorubicin), the differential viability (reversal) is 18.6% (inactive). Also, the figures for the inhibition in test [7] and in test [8] were 2.16% (inactive) and -5.87% (inactive), respectively.
Turning to `CC(C)OC(=O)CSc1nnc(-c2ccc(C(C)(C)C)cc2)n1N`, the viability in test [1] is 93%; in test [3] it was 93% (inactive); in test [4], 86.7% (inactive); in test [5], 88.4% (inactive); in test [6] (setting [9]) it was 82.8%; in test [6] (setting [10]), 88.4%. For the same molecule, in test [2], the Her2 level is 108% (inactive). Also, the differential viability (reversal) in test [6] (H69AR cells + 2 uM doxorubicin) was 5.61% (inactive). Besides, the inhibition in test [7] is -2.6% (inactive); in test [8], -12.7% (inactive).
`CCOC(=O)N1CCC(NC(=O)CCN2C(=O)COc3ccccc32)CC1`: the viability in test [1] is 100%; in test [3], 100% (inactive); in test [4], 100% (inactive); in test [5], 84.1% (inactive); in test [6] (setting [9]) it was 77.5%; in test [6] (setting [10]), 84.1%. In addition, the Her2 level in test [2] is 106% (inactive). Moreover, in test [6] (H69AR cells + 2 uM doxorubicin), the differential viability (reversal) is 6.63% (inactive). The inhibition in test [7] is 0% (inactive); in test [8] it was -6.17% (inactive).
As for `O=c1[nH]c(=O)n(C2CCCCCC2)c(O)c1C=NCc1ccc(F)cc1`, the viability in test [1] was 90%; in test [3], 90% (inactive); in test [4], 90.1% (inactive); in test [5] it was 81.5% (inactive); in test [6] (setting [9]), 86.3%; in test [6] (setting [10]), 81.5%. In test [2], the Her2 level was 86.5% (inactive). The differential viability (reversal) in test [6] (H69AR cells + 2 uM doxorubicin) was -4.79% (inactive). Besides, the inhibition is -6.8% (inactive) in test [7] and -2.22% (inactive) in test [8].
Take `COc1cc(NC(=O)c2cc(OC)c(OC)c(OC)c2)c(OC)cc1NC(=O)CN1CCCCC1`: the viability is 86.5% in test [1]; 86.5% (inactive) in test [3]; 67.9% (inactive) in test [4]; 65.9% (inactive) in test [5]; 77.6% in test [6] (setting [9]); 65.9% in test [6] (setting [10]). For the same molecule, in test [2], the Her2 level was 68.5% (inactive). Besides, the differential viability (reversal) in test [6] (H69AR cells + 2 uM doxorubicin) was -11.7% (inactive). The results for the inhibition in test [7] and in test [8] were -5.27% (inactive) and -7.5% (inactive), respectively.
As for `O=C(O)C1CC=CCC1C(=O)Nc1ccc(S(=O)(=O)N2CCCc3ccccc32)cc1` (stereo not given), the viability was 85.5% in test [1]; 85.5% (inactive) in test [3]; 64.4% (inactive) in test [4]; 98.7% (inactive) in test [5]; 94.1% in test [6] (setting [9]); 98.7% in test [6] (setting [10]). The Her2 level in test [2] is 88% (inactive). Further, in test [6] (H69AR cells + 2 uM doxorubicin), the differential viability (reversal) is 4.55% (inactive). In addition, the inhibition in test [7] is -3.73% (inactive); in test [8] it was 0% (inactive).
For `COc1cc(C)c(N)cc1C(C)C`, the viability is 103% in test [1]; 103% (inactive) in test [3]; 89.2% (inactive) in test [4]; 94.1% (inactive) in test [5]; 92.8% in test [6] (setting [9]); 94.1% in test [6] (setting [10]). In addition, the Her2 level in test [2] was 91% (inactive). Also, the differential viability (reversal) in test [6] (H69AR cells + 2 uM doxorubicin) is 1.33% (inactive). Besides, the figures for the inhibition in test [7] and in test [8] were -2.93% (inactive) and -0.82% (inactive), respectively.
Turning to `COC(=O)Cc1c(C)nc2nc(-c3ccco3)[nH]n2c1=O`, the viability is 110% in test [1]; 110% (inactive) in test [3]; 93.6% (inactive) in test [4]; 98.7% (inactive) in test [5]; 90.6% in test [6] (setting [9]); 98.7% in test [6] (setting [10]). Besides, in test [2], the Her2 level is 93% (inactive). Further, the differential viability (reversal) in test [6] (H69AR cells + 2 uM doxorubicin) was 8.05% (inactive). Further, the inhibition is -2.76% (inactive) in test [7] and -3.65% (inactive) in test [8].
As for `CC1Oc2ccccc2N(CC(=O)N(Cc2ccccc2)Cc2ccccn2)C1=O` (stereo not given), the viability in test [1] is 108%; in test [3], 108% (inactive); in test [4] it was 110% (inactive); in test [5] it was 88.6% (inactive); in test [6] (setting [9]), 90.1%; in test [6] (setting [10]), 88.6%. Besides, the Her2 level in test [2] was 100% (inactive). Also, the differential viability (reversal) in test [6] (H69AR cells + 2 uM doxorubicin) was -1.47% (inactive). Also, the inhibition is -5.54% (inactive) in test [7] and -10% (inactive) in test [8].
Turning to `Cc1cc(C)n2nc3nc(N4CCCCC4)nc(-c4ccco4)c3c2n1`, the viability is 81.5% in test [1]; 81.5% (inactive) in test [3]; 79.5% (inactive) in test [4]; 80.2% (inactive) in test [5]; 82.8% in test [6] (setting [9]); 80.2% in test [6] (setting [10]). The Her2 level in test [2] was 81% (inactive). The differential viability (reversal) in test [6] (H69AR cells + 2 uM doxorubicin) is -2.63% (inactive). For the same molecule, the inhibition in test [7] was -4.53% (inactive); in test [8], -5.16% (inactive).
Turning to `Cc1ccc(S(=O)(=O)N2CCC(C(=O)N[C@@H](Cc3ccccc3)C(=O)O)CC2)cc1`, the viability in test [1] was 104%; in test [3] it was 104% (inactive); in test [4] it was 108% (inactive); in test [5], 86.9% (inactive); in test [6] (setting [9]), 77.1%; in test [6] (setting [10]), 86.9%. Besides, the Her2 level in test [2] was 174% (inactive). Moreover, the differential viability (reversal) in test [6] (H69AR cells + 2 uM doxorubicin) is 9.85% (inactive). Moreover, the inhibition in test [7] was -4.27% (inactive); in test [8] it was -6.13% (inactive).
Turning to `Cc1cc(NC(=O)c2cnn3cccnc23)no1`, the viability is 101% in test [1]; 101% (inactive) in test [3]; 97% (inactive) in test [4]; 97.8% (inactive) in test [5]; 93.5% in test [6] (setting [9]); 97.8% in test [6] (setting [10]). Further, in test [2], the Her2 level was 108% (inactive). The differential viability (reversal) in test [6] (H69AR cells + 2 uM doxorubicin) is 4.21% (inactive). The inhibition in test [7] is -0.92% (inactive); in test [8], -5.65% (inactive).
As to `CC(C)=CC/C=C1\CCC(C(=O)O)C(C(=O)O)C1` (stereo not given), the viability in test [1] is 114%; in test [3] it was 114% (inactive); in test [4] it was 91.6% (inactive); in test [5], 104% (inactive); in test [6] (setting [9]), 83.2%; in test [6] (setting [10]), 104%. The Her2 level in test [2] is 104% (inactive). Moreover, in test [6] (H69AR cells + 2 uM doxorubicin), the differential viability (reversal) was 20.5% (inactive). Further, the inhibition in test [7] is -6.13% (inactive); in test [8] it was -0.48% (inactive).
Take `COc1ccc(-c2cc(C(F)(F)F)nc(SCCC(=O)N3CCOCC3)n2)cc1`: the viability in test [1] was 116%; in test [3], 116% (inactive); in test [4] it was 94.1% (inactive); in test [5] it was 90% (inactive); in test [6] (setting [9]), 86.4%; in test [6] (setting [10]), 90%. The Her2 level in test [2] was 90.5% (inactive). The differential viability (reversal) in test [6] (H69AR cells + 2 uM doxorubicin) was 3.6% (inactive). In addition, the inhibition in test [7] was -1.71% (inactive); in test [8], 2.46% (inactive).
